One data set deals with Human RPA (Homo sapiens, UniProt P27694). The data set is described as follows: EMSA of RPA binding to 5'-32P-labeled 34-base ssDNA. As to conditions: for inhibition of RPA DNA binding in vitro (in words): EMSA. The method, boiled down:
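Purified human RPA (25 nM) with 25 nM 5'-32P-labelled 34-base DNA in 20 µL reactions; test compound dissolved in DMSO. Bound and free DNA were resolved by electrophoretic mobility shift.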
For orientation: Mobility shift assays separate free from complexed probe on a gel.

Data set [1] relates to peripheral blood mononuclear cells (PBMCs). The data set is described as follows: Cytotoxicity in freshly isolated PBMCs. The data set is classed as cell-based. As to conditions: freshly isolated non-cancerous cells, data not shown.
The next data set relates to H460 NSCLC cell line. The data set is described as follows: Annexin V/PI flow cytometry cell viability. The data set is classed as cell-based. The conditions noted are these: H460, increasing concentrations, 48 hours. On the technique in general: A flow cytometer gives signals particle by particle.
Data set [2] deals with H460 cells. In words: Cell cycle distribution. The class given is cell-based. In short, it runs like this:
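H460 cells arrested with 0.8 µg/mL nocodazole for 12 h, washed, then given vehicle or 100 µM test compound for 4, 8 or 12 h; asynchronous cells treated 3 h. 10 µM BrdU added for final 2 h (released) or final hour (asynchronous). Fixed in 70% EtOH; PI 1 µg/mL with RNaseA; DNA denatured in 2 M HCl; anti-BrdU then AlexaFluor 488 secondary; FL2-A (PI) and FL1 (BrdU) flow read-out.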

For data set [3], the system named is H460 cells. In words: Combination index analysis with cisplatin or etoposide. The data set is classed as cell-based. As to conditions: H460, 48 hours, all fractions of cells affected. In short, it runs like this:
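H460 cells plated at 1 × 10⁴ cells/cm² for 24 h, then treated concurrently with increasing concentrations of cisplatin or etoposide plus test compound (DMSO stock) for 48 h. Adherent and non-adherent cells were collected and stained with annexin V-FITC/PI, then read by flow cytometry. The combination index was derived by Chou–Talalay analysis across fractions of cells affected.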

A further data set has as its system RPA in H460 cells. The data set is described as follows: Indirect immunofluorescence of RPA p34. The class given is cell-based. The conditions noted are these: H460, 50 µM, 3 hours, versus vehicle. The method, boiled down: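 H460 cells on chamber slides got test compound or vehicle for 3 h. They were fixed in 4% paraformaldehyde (25 °C, 3 min) and permeabilised in 0.2% Triton X-100 (2 min, 4 °C), then blocked in 15% FBS for 1 h. Staining: anti-RPA p34 (1:500, 1 h), Alexa Fluor-594 anti-mouse (1:300, 1 h), then 300 nM DAPI. Imaged by fluorescence microscopy; staining quantified by image analysis.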

Data set [4] concerns RPA foci / DNA-PKcs phosphorylation. In words: Etoposide-induced RPA foci and DNA-PKcs serine 2056 phosphorylation. As to conditions: co-treatment with etoposide. The class given is cell-based.
In data set [5] the test system is Xeroderma Pigmentosum Group A protein (XPA). In words: XPA DNA binding in an ELISA format. The conditions noted are these: data not shown.

Human RPA, sequence (P27694 whole entry): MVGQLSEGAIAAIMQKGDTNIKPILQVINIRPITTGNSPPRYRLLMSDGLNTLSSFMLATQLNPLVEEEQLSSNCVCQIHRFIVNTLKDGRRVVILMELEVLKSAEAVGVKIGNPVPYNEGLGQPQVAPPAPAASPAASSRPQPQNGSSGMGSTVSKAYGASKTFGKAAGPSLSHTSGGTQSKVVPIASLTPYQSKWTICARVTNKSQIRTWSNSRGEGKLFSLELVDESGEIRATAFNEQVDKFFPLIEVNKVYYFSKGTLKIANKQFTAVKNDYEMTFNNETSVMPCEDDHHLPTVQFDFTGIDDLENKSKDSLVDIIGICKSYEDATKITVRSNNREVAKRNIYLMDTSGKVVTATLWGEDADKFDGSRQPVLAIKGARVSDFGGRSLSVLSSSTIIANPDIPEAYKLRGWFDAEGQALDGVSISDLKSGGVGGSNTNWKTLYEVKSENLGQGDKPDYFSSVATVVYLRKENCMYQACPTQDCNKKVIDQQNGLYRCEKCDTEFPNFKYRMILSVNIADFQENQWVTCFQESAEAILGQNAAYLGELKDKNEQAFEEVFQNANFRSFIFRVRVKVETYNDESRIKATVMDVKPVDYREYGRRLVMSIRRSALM
Human RPA, sequence (P15927 whole entry partner): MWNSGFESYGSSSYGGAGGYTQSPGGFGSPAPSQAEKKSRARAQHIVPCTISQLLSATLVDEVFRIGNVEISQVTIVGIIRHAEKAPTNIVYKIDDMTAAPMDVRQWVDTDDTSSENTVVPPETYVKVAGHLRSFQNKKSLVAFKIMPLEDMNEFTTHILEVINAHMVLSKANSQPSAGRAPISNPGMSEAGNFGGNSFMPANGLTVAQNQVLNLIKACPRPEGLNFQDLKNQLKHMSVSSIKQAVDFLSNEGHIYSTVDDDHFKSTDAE
Human RPA, sequence (P35244 whole entry partner): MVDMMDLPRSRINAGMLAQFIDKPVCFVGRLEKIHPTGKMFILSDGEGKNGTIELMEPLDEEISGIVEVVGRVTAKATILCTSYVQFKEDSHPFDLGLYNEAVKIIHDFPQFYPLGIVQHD

On to `COc1ccc(-c2nn(-c3ccccc3)cc2C2CC(c3ccc(Br)cc3)=NN2C(=O)CCC(=O)O)cc1` (centres unmarked) [TDRL-523], for which, at Human RPA, the “inhibition of RPA DNA binding in vitro (in words)” value is “modest in vitro RPA inhibition”.
In the case of `CCOc1ccc2cc(C3CC(c4ccc(Br)cc4)=NN3C(=O)CCC(=O)O)c(Cl)nc2c1` (centres unmarked) [TDRL-505], the “cytotoxic activity in PBMCs” value in data set [1] was “minimal cytotoxic activity”. Besides, in the data set on H460 NSCLC cell line, the “PI staining (membrane integrity)” value is “concentration dependent increase” and the “annexin V staining (apoptosis)” value is recorded as “Minimal annexin V staining”. Further, the “BrdU incorporation after release from nocodazole arrest” value in the data set on H460 cells [2] (H460, 100 µM, 10 µM BrdU final 2 hours) is “no BrdU incorporation was observed”. In addition, in the data set with H460 cells [2] (H460, 100 µM, 12 hours post release), the “S-phase entry after release from nocodazole G2 arrest” value was “did not enter S-phase”. Besides, the “BrdU incorporation in asynchronous cells” value with H460 cells [2] (H460, 3 hours treatment, BrdU final hour) is listed as “small but distinct differences”. The cell cycle distribution result in the data set on H460 cells [2] (H460, 48 hours) was “increase in the proportion of cells in G1-phase”. For the same molecule, in the data set with H460 cells [3], the “interaction with etoposide (combination index analysis)” value is listed as “synergistic activity”. In the data set on RPA in H460 cells, the “intensity of RPA staining” value was “decrease in the intensity of RPA staining”. Also, the “etoposide-induced RPA foci and DNA-PKcs phosphorylation on co-treatment” value in data set [4] was “slight increase”. Also, on Human RPA (data not shown), the “competition of RPA from pre-bound DNA” value is “unable to compete RPA away from DNA”. In addition, in data set [5], the “effect on XPA binding” value is “no inhibitory activity was observed”.
As to `CCN(CC)c1ccc(C2CC(c3ccc(Br)cc3)=NN2C(=O)CCC(=O)O)cc1` (centres unmarked) [TDRL-518], the “inhibition of RPA DNA binding in vitro (in words)” value on Human RPA is “no inhibition”.

These data come from article PMC2882864 (Cancer research, 2010).
